Screening results (PubChem)
The list is not random: actives were taken first. Their share in the collection is about 3.7%.
KCNK9 inh – KCNK9 potassium channel inhibitors, primary screen, HEK293 cells, thallium flux. Potassium channel subfamily K member 9 (Homo sapiens), Q9NPC2. 310,000 compounds, 1.2% hits. FluxOR thallium flux fluorescence; active compounds read low. AID 488922, 2010. B-score at 10 µM;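 active = ratio B-score over 3 SD below the library mean, with starting fluorescence within 5 SD of its mean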;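 also: negative B-score means less thallium flux so channel inhibition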
hERG protect – hERG rescue from dofetilide block, primary screen, cell-based, CHO-hERG, FluxOR thallium flux, dofetilide IC70 | Voltage-gated inwardly rectifying potassium channel KCNH2 (Homo sapiens), Q12809 | dofetilide IC70 present | activation (rescue from dofetilide block), less the hit threshold, % at 10 µM | 310,000 compounds, 0.51% hits | AID 1511, 2009;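 active = activation above the mean of controls blocked by dofetilide plus 5 SD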;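 also: thallium influx through hERG after potassium depolarization seen as dye fluorescence rise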
KCNK3 block – human KCNK3 channel inhibitors, primary screen, CHO cells, FluxOR thallium flux, B-score; Potassium channel subfamily K member 3 (Homo sapiens), O14649; FluxOR fluorescence; active compounds read low; B-score at 10 µM; 340,000 compounds, 0.84% hits;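 active = B-score under library mean minus 4 SD, starting fluorescence ratio at most library mean plus 5 SD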;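 also: more negative B-score means stronger inhibition of thallium flux through KCNK3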
KCNQ1 pot – potentiators or activators of KCNQ1 channel, primary screen, cell-based, thallium flux, high-throughput. CHO-K1 KCNQ1, thallium flux FluxOR fluorescence; active compounds read high. B-score at 10 µM. 310,000 compounds, 0.35% hits;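 active = fluorescence ratio B-score, a plate-corrected score, at least three library SD, with initial intensity B-score within 5 SD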
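Test system: CHO-K1 cells stably expressing KCNQ1 / Medium: assay buffer / Also added: depolarizing K+/Tl+ stimulus, K2SO4 and Tl2SO4 each 12.5 mM in 5x stock / Incubation: 90 min dye loading and 20 min compound exposure, both at room temperature / Signal: thallium influx via FluxOR fluorescence, kinetic imaging / Evaluation: B score of baseline-normalized fluorescence ratio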
Kir21 block – inhibitors of mouse Kir2.1 inward-rectifier potassium channel; B-score at 10 µM; HEK293-Kir2.1, FluxOR thallium flux fluorescence; active compounds read low; 310,000 compounds, 0.85% hits;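 active = fluorescence ratio B-score at or below minus 3 SD of library scores, with starting-brightness B-score within 2 SD, cut at about -4.2 in these data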;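 also: channel flux triggered by added potassium and thallium sulfate stimulus; B-score of peak minus minimum fluorescence over baseline after thallium stimulus; more negative B-score means stronger Kir2.1 block with less thallium influx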
KCNQ1 inh – inhibitors of human KCNQ1 channel, primary screen, cell-based, thallium flux, high-throughput; B-score at 10 µM; CHO-K1 KCNQ1, FluxOR thallium flux fluorescence; active compounds read high; Potassium voltage-gated channel subfamily KQT member 1 (Homo sapiens), P51787; 310,000 compounds, 1.3% hits;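 active = compounds whose thallium flux B-score, printed positive for inhibition, exceeds three library SD while starting fluorescence stays within three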;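 also: channel opened by potassium depolarization with thallium stimulus after 20 min compound exposure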
KCNK9 block conf – KCNK9 potassium channel inhibitors, confirmation, HEK293 cells, thallium flux, duplicate; shares compounds with KCNK9 inh; FluxOR thallium flux fluorescence; inhibition, % at 10 µM; 4,900 compounds, 43% hits; AID 492992, 2010;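 active = thallium signal inhibited by more than 5 SD of the compound-free buffer control wells, on both duplicate plates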;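 also: 0% = assay buffer control wells without compound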
Kir21 sel – mouse Kir2.1 channel inhibition, confirmation, selectivity assay for KCNK9 modulator project, cell-based, HEK293, thallium flux; shares compounds with KCNK9 inh; inhibition, % at 10 µM; 4,900 compounds, 4% hits; AID 492993, 2010; Kir2.1 cells, FluxOR thallium flux fluorescence;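 active = thallium signal drop more than 5 SD beyond the mean of the no-compound control wells, seen in both duplicate plates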;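 also: signal is fluorescence rise after thallium addition divided by baseline fluorescence; plate controls were assay buffer only for no effect and full block by chlorpromazine control for full effect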
KCNK9 uninduced – thallium flux in non-induced HEK293 cells, confirmation, counter-screen for KCNK9 inhibitor project, cell-based, second counter screen, non-induced KCNK9-HEK293 | shares compounds with KCNK9 inh | FluxOR thallium flux | inhibition, % at 10 µM | 4,900 compounds, 40% hits | AID 492997, 2010;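 active = thallium signal drop beyond 5 SD of the untreated control mean, on both duplicate plates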;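 also: plate controls were buffer only IC0 wells for no effect and SID17386958 at its maximal inhibitory level for full effect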
The depositor's hits bear a star; i = inactive; · = not tested or not shown.

SMILES | KCNK9 inh | hERG protect | KCNK3 block | KCNQ1 pot | Kir21 block | KCNQ1 inh | KCNK9 block conf | Kir21 sel | KCNK9 uninduced
Cc1nc2scc(C)n2c(=O)c1S(=O)(=O)Nc1ccc(N2CCOCC2)cc1 | i | 4.4 | i | i | 0.69 | i | · | · | ·
COc1ccc(Cl)cc1Nc1nc(-c2sc(NC(=O)CC(C)C)nc2C)cs1 | -13.1* | -6.8 | i | i | -1.1 | i | 41.0%* | i | 34.5%*
CCn1nc([N+](=O)[O-])c(C(C#N)c2nc3cc(C(F)(F)F)ccc3s2)c(Cl)c1=O (stereo not drawn) | i | -8.6 | i | i | -5.52* | i | i | i | i
CCN(Cc1ccccc1)C(c1cccs1)c1nnnn1C1CCCCC1 (stereo not drawn) | -12* | -4.6 | i | i | 0.9 | i | 55.5%* | i | 34.5%*
Cc1nn(-c2ccccc2)nc1C(=O)c1c(C)[nH]n(-c2ccccc2)c1=O | i | -14.3 | i | i | -0.64 | i | · | · | ·
COc1ccccc1CNC(=O)c1cc(-c2ccccc2)nn1CC1CC(c2cccc([N+](=O)[O-])c2)=NO1 (stereo not drawn) | -8.65* | -8.2 | i | i | -1.59 | i | 44.5%* | i | 30.0%*
CC(C(=O)NCCS(=O)(=O)c1ccc(Br)cc1)S(=O)(=O)c1ccc(Cl)cc1 (stereo not drawn) | i | -0.9 | i | i | -0.02 | i | · | · | ·
CCOc1ccc2cc(S(=O)(=O)n3ccnc3C)ccc2c1 | i | -3.5 | i | i | -3.58 | i | · | · | ·
COC(=O)c1c(NC(NC(=O)CC(C)C)C(Cl)(Cl)Cl)sc2c1CCC2 (stereo not drawn) | -9.72* | -11.8 | i | i | -0.88 | i | i | i | 49.0%*
COCC(=O)NC1CCN(S(=O)(=O)c2ccc(C(=O)O)cc2)CC1 | i | -9.5 | i | i | 0.07 | i | · | · | ·
COc1ccc2nc(N)sc2c1 | i | -13.1 | i | i | 0.47 | i | · | · | ·
COc1ccc(C(C(=O)NCc2ccccc2)N(Cc2cccnc2)C(=O)c2snc(C(N)=O)c2N)cc1OC (stereo not drawn) | i | -21.5 | i | i | 1.92 | i | · | · | ·
C/C(=N\Nc1nc(C(C)(C)C)cs1)c1ccccc1 | i | -6.2 | i | i | -0.89 | i | i | i | i
CC(C)(C)C1CCc2c(sc3c2C(=O)NC(c2ccco2)N3)C1 (stereo not drawn) | i | 2.0 | i | i | 1.14 | i | i | i | i
Nn1c(SCc2ccccc2F)nnc1-c1ccccn1 | i | -12.3 | i | i | 0.24 | i | · | · | ·
COc1ccc(/C=N/NC(=O)c2csc(-n3nc(C)cc3C(F)(F)F)n2)cc1 | -10.1* | -12.0 | i | i | 1.78 | i | i | i | 26.5%*
Fc1ccccc1N1CCN(Cc2cc(-c3ccccc3)on2)CC1 | i | -4.6 | i | i | 0.02 | i | i | i | i
Cc1ccc(NC(=O)c2sccc2SCc2cccc(C(F)(F)F)c2)cc1 | -13.8* | -9.8 | i | i | 0.28 | 10* | 64.5%* | 47.5%* | 50.0%*
Cc1ccc(SCC(=O)O/N=C(\N)c2cccc([N+](=O)[O-])c2)cc1 | i | -8.2 | i | i | 0.04 | i | i | i | 27.5%*
Cc1ccc(C2CC(c3ccccc3)=NN2c2ccccc2)o1 (stereo not drawn) | -9.09* | -11.9 | i | i | -1.55 | 8* | 41.0%* | i | 29.5%*
COc1ccc(C(=O)C(OC(=O)c2ccccc2Cl)c2ccccc2)cc1 (stereo not drawn) | -8.12* | -10.1 | i | i | 0.45 | i | 59.5%* | i | 24.5%*
Cc1ccc(OCC(=O)Nc2nc(C)c(Cl)cc2Cl)c([N+](=O)[O-])n1 | · | · | i | · | · | · | · | · | ·
O=C(Nc1ccccc1)C1=C[C@H](c2csc3ccccc23)C[C@H](OCc2ccc(CO)cc2)O1 | -9.1* | -3.7 | i | i | 2.16 | i | 45.5%* | i | 35.5%*
Cc1ccc(/C=N/Nc2nc(C(C)(C)C)cs2)o1 | i | 10.5* | i | 18* | -1.16 | i | i | i | i
CC1CCCCN1C(=O)CSc1nc(C2CC2)nc2c1cnn2-c1ccccc1 (stereo not drawn) | -11.2* | -9.8 | i | i | 1.28 | i | 56.0%* | i | i
SMILES | KCNK9 inh | hERG protect | KCNK3 block | KCNQ1 pot | Kir21 block | KCNQ1 inh | KCNK9 block conf | Kir21 sel | KCNK9 uninduced
COc1ccccc1CN1CCN(Cc2nc(Cc3ccccc3)no2)CC1 | i | -9.6 | i | i | 0.02 | i | i | i | i
O=C(c1ccccc1Sc1ccccc1[N+](=O)[O-])N1CCCCC1 | i | 4.3 | i | i | -0.36 | i | i | i | i
Oc1c(Cl)cc(Cl)cc1/C=N/c1nc(-c2ccc(Cl)cc2)cs1 | i | 3.0 | i | i | 1.71 | i | · | · | ·
CC(=O)Nc1ccc(S(=O)(=O)N2CCSc3ccccc32)cc1 | · | · | i | · | · | · | · | · | ·
Cc1ccc(CSCC(=O)N/N=C/c2cccc(OC3CSC3)c2)cc1 | i | -9.3 | i | i | -0.62 | i | i | i | i
Oc1ccc(C2=NN(c3ccccc3)C(c3ccc(F)cc3)C2)cc1 (stereo not drawn) | -11.5* | -7.4 | i | i | 0.75 | i | 42.5%* | i | 36.0%*
c1ccc(C2CC(c3cccs3)=NN2c2ccccc2)cc1 (stereo not drawn) | -8.73* | -13.7 | i | i | 0.22 | i | 48.5%* | i | i
CN(C)c1ccc(C(=O)c2ccc(N(C)C)c3ccccc23)cc1 | i | -4.0 | i | i | -0.01 | i | i | i | i
CC(C)CCNC(=O)c1onc(CSc2ccc(F)c(F)c2)c1C(=O)NCCC(C)C | i | -5.1 | i | i | 2.64 | i | i | i | i
CN(CC(=O)NC(=O)NCc1ccccc1)Cc1ccc(Cl)cc1 | i | -4.4 | i | i | -0.95 | i | i | i | i
